The results in this text go back to ChEMBL document CHEMBL1131017, “Synthesis and evaluation of peptidyl Michael acceptors that inactivate human rhinovirus 3C protease and inhibit virus replication” (J Med Chem, 1998).

Assay [1] deals with HeLa. Put plainly: Antiviral activity measured in cell culture assay, inhibiting plaque formation by 50% at subumolar concentrations. The class given is functional, cell-based. Conditions: Homo sapiens. The procedure, abridged:
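HeLa monolayers (confluent) were infected with HRV-14 at 100 PFU/plate. After 30 min adsorption they were overlaid with maintenance medium containing 0.5% agarose plus compound at various concentrations, then held 48 h at 35 °C. Cells were formalin-fixed and crystal violet-stained. Duplicate plaque counts were converted to percent of control and the IC50 interpolated. Runs were repeated 2–3 times, the highest interpolated IC50 reported, and enviroxime was included as control.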

In assay [2] the target is T1, Human rhinovirus A protease (Human rhinovirus sp.) (UniProt Q4U254).
T1 sequence (whole entry): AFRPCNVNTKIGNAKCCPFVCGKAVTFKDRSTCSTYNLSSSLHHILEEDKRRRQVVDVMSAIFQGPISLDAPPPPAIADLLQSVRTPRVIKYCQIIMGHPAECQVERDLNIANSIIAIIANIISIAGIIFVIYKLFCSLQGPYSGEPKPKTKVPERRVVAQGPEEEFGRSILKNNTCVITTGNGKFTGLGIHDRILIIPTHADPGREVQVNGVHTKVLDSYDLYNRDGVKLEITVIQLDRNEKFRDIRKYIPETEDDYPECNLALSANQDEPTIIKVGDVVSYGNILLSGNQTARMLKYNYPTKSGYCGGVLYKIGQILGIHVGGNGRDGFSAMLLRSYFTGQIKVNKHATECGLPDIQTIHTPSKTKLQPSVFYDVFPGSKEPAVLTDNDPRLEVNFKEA
The assay can be described thus: Percent inhibition of HRV-14 3C protease was measured at a concentration of 100 ug/mL(average of duplicates which agreed within +/- 10%).

For assay [3], the target named is T1, Human rhinovirus A protease (Human rhinovirus sp.). Put plainly: Percent inhibition of HRV-14 3C protease was measured at a concentration of 1 ug/mL.
For assay [4] the target is unchanged. The assay can be described thus: Percent inhibition of HRV-14 3C protease was measured at a concentration of 5 ug/mL (average of duplicates which agreed within +/- 10%).

Values after ≈ are worked out from the molar mass of the structure shown. Non-standard residues stand in square brackets, D forms with d. Residues, ends and D or L forms follow the SMILES beside them. ξ: configuration not given here. *: point of attachment. X1 = COC(=O)/C=C/[C@H](CCC(N)=O)N*; ξE = NC(CCC(=O)O)C(=O)O; Boc = CC(C)(C)OC(=O)*; OtBu = CC(C)(C)O*

Regarding `COC(=O)/C=C/[C@H](CCC(N)=O)NC(=O)[C@H](Cc1ccccc1)NC(=O)[C@H](CC(C)C)NC(=O)[C@@H](NC(=O)[C@@H](N)CCC(=O)O)C(C)C`, the IC50 in assay [1] was more than 10 µg/mL.
Compound `NC(=O)CCC(/C=C/S(=O)(=O)c1ccccc1)NC(=O)C(Cc1ccccc1)NC(=O)OCc1ccccc1` (stereo not given) returned an IC50 in assay [1] of more than 10 µg/mL. This compound also yielded an inhibition in assay [2] of 42%.
On to `COC(=O)/C=C/[C@H](CCC(N)=O)NC(=O)[C@H](Cc1ccccc1)NC(=O)[C@H](CC(C)C)NC(=O)[C@@H](NC(=O)OCc1ccccc1)C(C)C`, for which the inhibition in assay [3] was 100%. Besides, the midpoint of inhibition in assay [1], the IC50, lay at 0.93 µg/mL (≈ 1.37 µM).
Taken in the same sequence, the figures for `COC(=O)/C=C/[C@H](CCC(N)=O)NC(=O)[C@H](Cc1ccccc1)NC(=O)[C@H](CC(C)C)NC(=O)[C@@H](NC(=O)OC(C)(C)C)C(C)C` were 100% and 0.74 µg/mL (≈ 1.15 µM).
For `COC(=O)/C=C/C(CCC(N)=O)NC(=O)C(Cc1ccccc1)NC(=O)OCc1ccccc1` (stereo not given), the concentration for half-maximal inhibition (IC50) in assay [1] was 3.2 µg/mL (≈ 6.84 µM). The compound further displayed an inhibition in assay [4] of 51%.
For the compound `CCOC(=O)/C=C/C(CCC(N)=O)NC(=O)C(Cc1ccccc1)NC(=O)OC(C)(C)C` (stereo not given), the 50% inhibitory concentration (IC50) in assay [1] is more than 10 µg/mL. In assay [2], this compound came in with an inhibition of 39%.
As to `COC(=O)/C=C/C(CCC(N)=O)NC(=O)OC(C)(C)C` (stereo not given), in assay [2], the inhibition turned out to be 18%.
`COC(=O)/C=C/[C@H](CCC(N)=O)NC(=O)[C@H](Cc1ccccc1)NC(=O)[C@H](CC(C)C)NC(=O)[C@H](NC(=O)[C@@H](N)CCC(=O)O)C(C)C`: in assay [3], the inhibition was found to be 100%.
On to `CCOC(=O)/C=C/C(CCC(N)=O)NC(=O)OCc1ccccc1` (stereo not given), for which the IC50 in assay [1] is more than 10 µg/mL. The same compound came in with an inhibition in assay [2] of 18%.
Taken in the same sequence, the figures for `COC(=O)/C=C/C(CCC(N)=O)NC(=O)C(Cc1ccccc1)NC(=O)OC(C)(C)C` (stereo not given) were more than 10 µg/mL and 42%.
For the compound `CCOC(=O)/C=C/[C@H](CCC(N)=O)NC(=O)[C@H](Cc1ccccc1)NC(=O)[C@H](CC(C)C)NC(=O)[C@@H](NC(=O)OC(C)(C)C)C(C)C`, the inhibition in assay [3] was found to be 100%. In assay [1], this compound yielded a concentration for half-maximal inhibition (IC50) of 0.41 µg/mL (≈ 0.621 µM).
In turn, `CCOC(=O)/C=C/C(CCC(N)=O)NC(=O)OC(C)(C)C` (stereo not given) yielded an IC50 in assay [1] of more than 10 µg/mL. In addition, the inhibition in assay [2] is 27%.
In assay [3], `CC(C)C[C@H](NC(=O)[C@@H](NC(=O)OC(C)(C)C)C(C)C)C(=O)N[C@@H](Cc1ccccc1)C(=O)N[C@H](/C=C/C(=O)O)CCC(N)=O` showed an inhibition of 43%. The compound also came in with an IC50 in assay [1] of more than 10 µg/mL.
Taken in the same sequence, the figures for `COC(=O)/C=C/[C@H](CCC(N)=O)NC(=O)[C@H](Cc1ccccc1)NC(=O)[C@H](CC(C)C)NC(=O)[C@@H](NC(=O)C(CCC(=O)OC(C)(C)C)NC(=O)OC(C)(C)C)C(C)C` (stereo not given in full) (Boc-[ξE](OtBu)VLF-X1) were 100% and 4.5 µg/mL (≈ 5.42 µM).
